Reference: ChEMBL document CHEMBL4665829, “Synthesis, Structure-Activity Relationship, and Antimalarial Efficacy of 6-Chloro-2-arylvinylquinolines” (J Med Chem, 2020)
Activity calls are given as the source filed them. The rule behind the calls is not given here.

How the values were obtained:
[1] = Half life in mouse liver microsomes at 1 uM after 60 mins in presence of NADPH by LC-MS analysis; format: ADME, Microsome; settings: 1 h
Method in brief: (§1)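 Mouse liver microsomes (0.5 mg/mL final protein) in 0.1 M phosphate, pH 7.4, with compound at 1 μM, 37 °C with shaking. Aliquots were quenched in cold acetonitrile and centrifuged; LC–MS gave parent peak area at 60 min relative to 0 min.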

[2] = Intrinsic clearance in mouse liver microsomes assessed as parent compound at 1 uM after 60 mins in presence of NADPH by LC-MS analysis; format: ADME, Microsome; method in brief: as §1
[3] = Selectivity index, ratio of EC50 for cytotoxicity against human HepG2 cells to antiplasmodial activity against chloroquine-resistant Plasmodium falciparum Dd2; format: toxicity, cell-based; settings: read-out: Ratio EC50
[4] = tested on: Plasmodium falciparum; test: Antiplasmodial activity against chloroquine-resistant Plasmodium falciparum Dd2 infected in human erythrocytes assessed as reduction in microbial growth after 72 hrs by SYBR green I staining based fluorescence assay; format: functional, organism-based; settings: Dd2, Erythrocyte
Method in brief: (§2)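 SYBR Green I assay: twofold serial dilutions on P. falciparum cultures at 1% parasitemia, 1% hematocrit, 37 °C, 5% CO₂, 72 h, max 0.1% DMSO. DMSO and CQ as growth and inhibition controls. Plates frozen at −80 °C, thawed, lysed in Tris/saponin/EDTA/Triton buffer with 0.01% SYBR Green I, 1 h dark at room temperature. Fluorescence read at 485 ex/530 em. EC50 by nonlinear dose–response fit.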

[5] = Resistant index, ratio of EC50 for antiplasmodial activity against chloroquine-resistant Plasmodium falciparum Dd2 to antiplasmodial activity against chloroquine-sensitive Plasmodium falciparum 3D7; format: functional
[6] = tested on: HepG2; test: Cytotoxicity against human HepG2 cells assessed as reduction in cell viability after 48 hrs by MTS assay; format: cell-based; settings: HepG2, 48 h
Method in brief: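 HepG2 cells were seeded at 2250 per well and grown 24 h at 37 °C, 5% CO₂. Serial dilutions starting at 25 μM were added for a further 48 h. MTS was then added for 3 h at 37 °C and absorbance read at 490 nm. EC₅₀ came from nonlinear dose–response fits.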

[7] = Stability of compound in mouse liver microsomes assessed as parent compound remaining at 1 uM after 60 mins in presence of NADPH by LC-MS analysis; format: ADME, Microsome; settings: 1 h; method in brief: as §1
[8] = tested on: Plasmodium falciparum; test: Antiplasmodial activity against chloroquine-sensitive Plasmodium falciparum 3D7 infected in human erythrocytes assessed as reduction in microbial growth after 72 hrs by SYBR green I staining based fluorescence assay; format: functional, organism-based; settings: for EC50: 3D7, Erythrocyte; for Activity: Erythrocyte; method in brief: as §2
[9] = tested on: Hemozoin; test: Inhibition of beta-hematin formation at 12.5 to 200 uM after 16 hrs by inverted microscopic analysis; settings: dose microM 12.5-200, time 16.0 hrs
Method in brief: (§3)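 Hemin (2 mM stock in 0.1 M NaOH; 100 μM final), propionate buffer pH 5.2 and sonicated phosphatidylcholine were incubated with a compound concentration series for 16 h at 37 °C with gentle shaking. Crystals were imaged by inverted microscope before quenching with 7.5% SDS in bicarbonate, pH 9.1. Free hemin was measured at 405 nm against a 0–16 μM calibration. Three independent experiments.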

[10] = Drug level in mouse liver microsomes treated with N1-(6-chloro-2-(4-fluorostyryl)quinolin-4-yl)-N2,N2-dimethylethane-1,2-diamine measured up to 60 mins by LC-MS analysis; format: ADME, Microsome; settings: 1 h
Method in brief: (§4)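 Microsomal incubations: mouse liver microsomes at 0.5 mg/mL, 1 μM compound, pH 7.4 phosphate, 37 °C, NADPH-regenerating system. The metabolite mixture was analysed by LC–MS after 15, 30 and 60 min.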

[11] = tested on: Plasmodium falciparum; test: Antiplasmodial activity against synchronous gametocyte early stage of Plasmodium falciparum 3D7 harboring luc7 incubated for 72 hrs by ONE-Glo luciferase assay; format: functional, organism-based; settings: 3D7, 72 h
Method in brief: (§5)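 Gametocytes of P. falciparum 3D7 luc7 induced by nutrient starvation, cultured in heparin medium to remove asexual stages, Percoll-purified as early (II–III) or late (IV–V) stage. 50,000 gametocytes/well exposed 72 h to a 19-point gradient, 0.038 nM–10 μM. ONE-Glo luciferase read after 5 min. EC50 by nonlinear curve fit; three experiments.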

[12] = tested on: Plasmodium falciparum; test: Antiplasmodial activity against synchronous gametocyte late stage of Plasmodium falciparum 3D7 harboring luc7 incubated for 72 hrs by ONE-Glo luciferase assay; format: functional, organism-based; settings: 3D7, 72 h; method in brief: as §5
[13] = tested on: Plasmodium berghei; test: Antiplasmodial activity against Plasmodium berghei ANKA expressing luciferase infected in Swiss Webster mouse at 100 mg/kg, po for 5 days using monophosphate salt form of compound by luminescence based assay; format: functional, organism-based; settings: time 5.0 day
Method in brief: (§6)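 Female Swiss Webster mice got 10³ RBC infected with luciferase-expressing P. berghei ANKA. From 48 h post-infection, groups of five were gavaged once daily for 5 days in 2% methylcellulose/0.5% Tween 80, against a vehicle control. On day 7, mice received 150 mg/kg D-luciferin in PBS, and bioluminescence was imaged by IVIS as a measure of parasite load.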

[14] = tested on: Hemozoin; test: Inhibition of beta-hematin formation after 16 hrs by inverted microscopic analysis; settings: dose microM 12.5-200, time 16.0 hrs; method in brief: as §3
[15] = tested on: Plasmodium falciparum; test: Antiplasmodial activity against late trophozoite synchronized chloroquine-resistant Plasmodium falciparum Dd2 reduction in microbial growth at 5 times of EC50 after 12 hrs by YOYO-1 staining-based flow cytometric analysis; format: functional, organism-based
Method in brief: (§7)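 Dd2 cultures tightly synchronized by magnetic separation and sorbitol were dosed at 5 × EC50 at 6, 18, 30 or 42 h post-invasion. Controls: DHA 50 nM, atovaquone 6.6 nM, DMSO 0.1%. Sampled every 12 h for Giemsa thin smears and for flow cytometry: glutaraldehyde/paraformaldehyde fixation, Triton permeabilization, RNAse, 500 nM YOYO-1, 500,000 events/sample. Three independent biological replicates.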

[16] = tested on: Plasmodium falciparum; test: Parasiticidal activity against chloroquine-resistant Plasmodium falciparum Dd2 infected in RBC assessed as reduction in parasitemia at 5 times of EC50 incubated for 6 to 48 hrs followed by compound washout and then incubated for 96 hrs by Giemsa staining based microscopic analysis; format: functional, organism-based; settings: time hrs 6-48
Method in brief: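 Controls: 0.15% DMSO, DHA 50 nM, atovaquone 6.6 nM. Drug removed by three RPMI washes, then parasitemia followed daily for 96 h by Giemsa thin smears. Three independent biological replicates.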

[17] = tested on: Plasmodium falciparum; test: Antiplasmodial activity against late trophozoite synchronized chloroquine-resistant Plasmodium falciparum Dd2 reduction in microbial growth at 5 times of EC50 after 12 hrs by Giemsa staining-based microscopic analysis; format: functional, organism-based; method in brief: as §7
[18] = tested on: Plasmodium berghei; test: Antiplasmodial activity against Plasmodium berghei ANKA expressing luciferase infected in Swiss Webster mouse at 25 mg/kg, po for 5 days using monophosphate salt form of compound by luminescence based assay; format: functional, organism-based; settings: time 5.0 day; method in brief: as §6
[19] = Drug level in mouse liver microsomes treated with N1,N1-diethyl-N4-(6-methoxy-2-(4-nitrostyryl)quinolin-4-yl)pentane-1,4-diamine measured up to 60 mins by LC-MS analysis; format: ADME, Microsome; settings: 1 h; method in brief: as §4
[20] = Drug level in mouse liver microsomes treated with 6-chloro-N-(4-morpholinobutyl)-2-(2-(pyridin-4-yl)vinyl)quinolin-4-amine measured up to 60 mins by LC-MS analysis; format: ADME, Microsome; settings: 1 h; method in brief: as §4

Structure (SMILES)	t1/2 [1] [min]	CLH [2] [µL/min/mg]	selectivity ratio [3]	EC50 [4] [nM]	Ratio EC50 [5]	EC50 [6] [nM]	Stabilty [7] [%]	EC50 [8] [nM]	further results
Fc1ccc(/C=C/c2cc(NCCCCN3CCOCC3)c3cc(Cl)ccc3n2)cc1F	25.8	53.7	241	25.5	0.9	10400	19.9	27.6	
CN(C)CCNc1cc(/C=C/c2cccc(F)c2)nc2ccc(Cl)cc12	43.2	32.1	810	5.9	0.3	4780	38.2	23	
CN(C)CCNc1cc(/C=C/c2ccccc2F)nc2ccc(Cl)cc12			186	26	0.5	4830		55.9	
CCN(CC)CCCC(C)Nc1ccnc2cc(Cl)ccc12 (stereo not given) [CHLOROQUINE]				174		10400		17.8	inhibition [9]: Active
Fc1ccc(/C=C/c2cc(NCCCCN3CCOCC3)c3cc(Cl)ccc3n2)cc1	22.2	62.4	1480	2.4	0.3	3550	15.4	6.9	
CNCCNc1cc(/C=C/c2ccc(F)cc2)nc2ccc(Cl)cc12									Drug uptake [10]: Active
CN(C)c1ccc2nc3ccc(N(C)C)cc3[s+]c2c1 [METHYLENE BLUE ANHYDROUS]									EC50 [11]: 74.7 nM; EC50 [12]: 107 nM
CN1CCN(CCNc2cc(/C=C/c3ccc(F)cc3)nc3ccc(Cl)cc23)CC1	60.3	23	209	15.3	1	3200	50.2	15.7	Activity [13]: Active; inhibition [14]: Dose-dependent effect; EC50 [11]: 910 nM; Activity [15]: Active; EC50 [12]: 2500 nM; Activity [16]: Active; Activity [17]: Active; Activity [18]: inactive
COc1ccc2nc(/C=C/c3ccc(OC)c(OC)c3)cc(NCCN(C)C)c2c1				187	> 1.3				Activity [8]: Active
CCNCCCC(C)Nc1cc(/C=C/c2ccc([N+](=O)[O-])cc2)nc2ccc(OC)cc12 (stereo not given)									Drug uptake [19]: Active
NCCNc1cc(/C=C/c2ccc(F)cc2)nc2ccc(Cl)cc12									Drug uptake [10]: Active
CCN(CC)CCCC(C)Nc1cc(/C=C/c2ccc([N+](=O)[O-])cc2)nc2ccc(O)cc12 (stereo not given)									Drug uptake [19]: Active
Fc1ccc(/C=C/c2cc(NCc3ccccn3)c3cc(Cl)ccc3n2)cc1	65.3	21.2	127	156	0.6	19800	52.9	248	
Fc1ccc(/C=C/c2cc(NCCN3CCOCC3)c3cc(Cl)ccc3n2)cc1			711	24.2	0.6	17200		41.8	
OCCNCCCCNc1cc(/C=C/c2ccncc2)nc2ccc(Cl)cc12									Drug uptake [20]: Active
FC(F)(F)c1ccc(/C=C/c2cc(NCCCCN3CCOCC3)c3cc(Cl)ccc3n2)cc1	64.9	21.4	332	30.7	0.4	10200	52.7	73.8	
Clc1ccc2nc(/C=C/c3ccncc3)cc(NCCCCN3CCOCC3)c2c1	14.4	96.2	561	9.9	0.5	5670	5.6	20.8	
CN1CCN(CCCCNc2cc(/C=C/c3ccncc3)nc3ccc(Cl)cc23)CC1			251	33.4	0.9	8380		36.1	
NCCCCNc1cc(/C=C/c2ccncc2)nc2ccc(Cl)cc12									Drug uptake [20]: Active
CN(C)CCNc1cc(/C=C/c2ccncc2)nc2ccc(Cl)cc12	22.3	62.2	212	28.8	0.5	6110	15.5	56.6	
COc1ccc2nc(/C=C/c3cc(OC)c(OC)c(OC)c3)cc(NCCN(C)C)c2c1				74.2	> 1.3				Activity [8]: Active
